# According to ChEMBL document CHEMBL4689842, “EUbOPEN Chemogenomics Library wave 1” (2021):
# Tested on: HEK-293T
# Assay: Multiplex assay against HEK293T;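 for Population Tubulin-Different-Phenotype (%): share of the cells with healthy nuclei that show this phenotype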
# Format: toxicity, cell-based
# Conditions: human
# How it was run: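 Hoechst33342, BioTracker Green Microtubule Cytoskeleton Dye, MitoTracker Red and Annexin V Alexa Fluor 680 were added to live cells at seeding, and imaging on a CQ1 microscope at 37°C and 5% CO2 followed compound addition. Gating by CellPathfinder machine learning separated cells into Hoechst high-intensity objects or normal cells, then normal cells into healthy, pyknosed or fragmented nuclei, then pyknosed cells into mitotic or apoptotic. Per cents of healthy-nucleus cells are reported for the tubulin, mitochondrial-mass and membrane-permeability phenotypes.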
# [1] = 12 h, 1 µM, compound concentration 1 uM, replicate 1
# [2] = 12 h, 1 µM, compound concentration 1 uM, replicate 2
# [3] = 12 h, 10 µM, compound concentration 10 uM, replicate 1
# [4] = 12 h, 10 µM, compound concentration 10 uM, replicate 2
# [5] = 24 h, 1 µM, compound concentration 1 uM, replicate 1
# [6] = 24 h, 1 µM, compound concentration 1 uM, replicate 2
# [7] = 24 h, 10 µM, compound concentration 10 uM, replicate 1
# [8] = 24 h, 10 µM, compound concentration 10 uM, replicate 2
# [9] = 48 h, 1 µM, compound concentration 1 uM, replicate 1
# [10] = 48 h, 1 µM, compound concentration 1 uM, replicate 2
# [11] = 48 h, 10 µM, compound concentration 10 uM, replicate 1
# [12] = 48 h, 10 µM, compound concentration 10 uM, replicate 2
smiles,measurement,setting,value
C[C@@H](NCCCc1cccc(C(F)(F)F)c1)c1cccc2ccccc12.Cl [CINACALCET HYDROCHLORIDE],Population Apoptotic (%),[1],48%
same,Population Fragmented Nuclei (%),[1],4%
same,Population Healthy Nuclei (%),[1],49%
same,Population Hoechst High Intensity Objects (%),[1],8%
same,Population Membrane Permeable-Phenotype (%),[1],2%
same,Population Mitochondria Different-Phenotype (%),[1],90%
same,Population Mitotic Cells (%),[1],51%
same,Population Normal (%),[1],91%
same,Population Pyknosed Nuclei (%),[1],46%
same,Population Tubulin-Different-Phenotype (%),[1],72%
same,Total Cell Count,[1],382
same,Population Apoptotic (%),[2],16%
same,Population Fragmented Nuclei (%),[2],7%
same,Population Healthy Nuclei (%),[2],32%
same,Population Hoechst High Intensity Objects (%),[2],3%
same,Population Membrane Permeable-Phenotype (%),[2],6%
same,Population Mitochondria Different-Phenotype (%),[2],51%
same,Population Mitotic Cells (%),[2],83%
same,Population Normal (%),[2],96%
same,Population Pyknosed Nuclei (%),[2],60%
same,Population Tubulin-Different-Phenotype (%),[2],67%
same,Total Cell Count,[2],158
same,Population Apoptotic (%),[3],87%
same,Population Fragmented Nuclei (%),[3],12%
same,Population Healthy Nuclei (%),[3],13%
same,Population Hoechst High Intensity Objects (%),[3],19%
same,Population Membrane Permeable-Phenotype (%),[3],0%
same,Population Mitochondria Different-Phenotype (%),[3],95%
same,Population Mitotic Cells (%),[3],12%
same,Population Normal (%),[3],80%
same,Population Pyknosed Nuclei (%),[3],74%
same,Population Tubulin-Different-Phenotype (%),[3],95%
same,Total Cell Count,[3],195
same,Population Apoptotic (%),[4],80%
same,Population Fragmented Nuclei (%),[4],3%
same,Population Healthy Nuclei (%),[4],11%
same,Population Hoechst High Intensity Objects (%),[4],4%
same,Population Mitotic Cells (%),[4],19%
same,Population Normal (%),[4],95%
same,Population Pyknosed Nuclei (%),[4],84%
same,Population Tubulin-Different-Phenotype (%),[4],90%
same,Total Cell Count,[4],193
same,Population Apoptotic (%),[5],40%
same,Population Healthy Nuclei (%),[5],61%
same,Population Hoechst High Intensity Objects (%),[5],7%
same,Population Membrane Permeable-Phenotype (%),[5],1%
same,Population Mitochondria Different-Phenotype (%),[5],77%
same,Population Mitotic Cells (%),[5],59%
same,Population Normal (%),[5],92%
same,Population Pyknosed Nuclei (%),[5],30%
same,Population Tubulin-Different-Phenotype (%),[5],63%
same,Total Cell Count,[5],417
same,Population Apoptotic (%),[6],28%
same,Population Fragmented Nuclei (%),[6],8%
same,Population Healthy Nuclei (%),[6],48%
same,Population Hoechst High Intensity Objects (%),[6],4%
same,Population Membrane Permeable-Phenotype (%),[6],6%
same,Population Mitochondria Different-Phenotype (%),[6],47%
same,Population Mitotic Cells (%),[6],71%
same,Population Normal (%),[6],95%
same,Population Pyknosed Nuclei (%),[6],43%
same,Population Tubulin-Different-Phenotype (%),[6],60%
same,Total Cell Count,[6],201
same,Population Apoptotic (%),[7],87%
same,Population Fragmented Nuclei (%),[7],15%
same,Population Healthy Nuclei (%),[7],15%
same,Population Hoechst High Intensity Objects (%),[7],19%
same,Population Membrane Permeable-Phenotype (%),[7],3%
same,Population Mitotic Cells (%),[7],12%
same,Population Normal (%),[7],80%
same,Population Pyknosed Nuclei (%),[7],68%
same,Population Tubulin-Different-Phenotype (%),[7],96%
same,Total Cell Count,[7],227
same,Population Apoptotic (%),[8],86%
same,Population Fragmented Nuclei (%),[8],4%
same,Population Healthy Nuclei (%),[8],18%
same,Population Hoechst High Intensity Objects (%),[8],8%
same,Population Membrane Permeable-Phenotype (%),[8],6%
same,Population Mitochondria Different-Phenotype (%),[8],100%
same,Population Mitotic Cells (%),[8],13%
same,Population Normal (%),[8],91%
same,Population Pyknosed Nuclei (%),[8],76%
same,Population Tubulin-Different-Phenotype (%),[8],84%
same,Total Cell Count,[8],198
same,Population Apoptotic (%),[9],27%
same,Population Fragmented Nuclei (%),[9],7%
same,Population Healthy Nuclei (%),[9],79%
same,Population Membrane Permeable-Phenotype (%),[9],1%
same,Population Mitochondria Different-Phenotype (%),[9],43%
same,Population Mitotic Cells (%),[9],72%
same,Population Pyknosed Nuclei (%),[9],12%
same,Population Tubulin-Different-Phenotype (%),[9],48%
same,Total Cell Count,[9],730
same,Population Apoptotic (%),[10],21%
same,Population Fragmented Nuclei (%),[10],3%
same,Population Healthy Nuclei (%),[10],74%
same,Population Hoechst High Intensity Objects (%),[10],5%
same,Population Membrane Permeable-Phenotype (%),[10],9%
same,Population Mitochondria Different-Phenotype (%),[10],23%
same,Population Mitotic Cells (%),[10],78%
same,Population Normal (%),[10],94%
same,Population Pyknosed Nuclei (%),[10],22%
same,Population Tubulin-Different-Phenotype (%),[10],57%
same,Total Cell Count,[10],266
same,Population Apoptotic (%),[11],90%
same,Population Fragmented Nuclei (%),[11],24%
same,Population Healthy Nuclei (%),[11],12%
same,Population Hoechst High Intensity Objects (%),[11],18%
same,Population Membrane Permeable-Phenotype (%),[11],0%
same,Population Mitochondria Different-Phenotype (%),[11],100%
same,Population Mitotic Cells (%),[11],9%
same,Population Normal (%),[11],81%
same,Population Pyknosed Nuclei (%),[11],63%
same,Population Tubulin-Different-Phenotype (%),[11],86%
same,Total Cell Count,[11],216
same,Population Apoptotic (%),[12],89%
same,Population Fragmented Nuclei (%),[12],6%
same,Population Healthy Nuclei (%),[12],18%
same,Population Hoechst High Intensity Objects (%),[12],9%
same,Population Membrane Permeable-Phenotype (%),[12],8%
same,Population Mitochondria Different-Phenotype (%),[12],94%
same,Population Mitotic Cells (%),[12],10%
same,Population Normal (%),[12],90%
same,Population Pyknosed Nuclei (%),[12],75%
same,Population Tubulin-Different-Phenotype (%),[12],70%
same,Total Cell Count,[12],203
